mABHD4 FP: ABHD4 inhibitors, primary screen, biochemical, fluorescence polarization, mouse; (Lyso)-N-acylphosphatidylethanolamine lipase (Mus musculus), Q8VD66; purified mABHD4, FP-Rh probe fluorescence polarization; inhibition, % at 8.92 µM; 0.54% of 370,000 active; AID 720543, 2013;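 active means inhibition exceeding the mean over every tested compound plus 3 SD, cut at about 30% in these data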
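Material: mouse ABHD4 enzyme, wild type; Benchmarks: S159A mutant high control, sample median low control; Buffer or medium: HEPES pH 7.0, NaCl, Pluronic buffer; Signal: fluorescence polarization; Read-out: percent inhibition of probe binding, normalized to plate controls; Timing: pre-incubation 45 min, probe exposure 60 min, at 25 °C; Dosing: 8.92 µM, single dose.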
PRMT1 FP inh: PRMT1 methyltransferase inhibitors, primary screen, biochemical, fluorescence polarization. Protein arginine N-methyltransferase 1 (Homo sapiens), Q99873. 1.3% of 370,000 active. recombinant PRMT1, activity-based probe fluorescence polarization. inhibition, % at 2.79 µM;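 active means inhibition above about 21% made by adding two undisclosed values, limit read from the data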
SIAE inh: human SIAE inhibitors, primary screen, biochemical, fluorescence polarization, FP-Rh probe, 1536-well HTS; Sialate O-acetylesterase (Homo sapiens), Q9HAT2; SIAE FP-Rh probe binding; inhibition, % at 9.66 µM; 0.69% of 370,000 active; AID 1053197, 2014;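 active means inhibition above a cutoff: mean of compounds within the control limits plus 3 SD of those, cut at about 17% in these data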
rCAG RNA binder: binders of r(CAG) RNA repeats, primary screen, biochemical, fluorescence. r(CAG) RNA repeat, TO-PRO-1 dye displacement fluorescence. inhibition, % at 3 µM. 1.3% of 370,000 active. AID 651821, 2012;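 active means inhibition above the plate cutoff, the mean of all test compounds on that plate plus 3 SD, cut at about 35% in these data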;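 further: higher means more dye released from RNA so lower well fluorescence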
HTRA1 inh: HTRA1 serine protease inhibitors, primary screen, biochemical, fluorescence polarization, HTS. AID 504803, 2011. recombinant HTRA1, FP-rhodamine activity-based probe. inhibition, % at 5.96 µM. 0.5% of 340,000 active. Q92743; in the data active means inhibition above about 36%
Target sequence (Q92743 whole entry, looked up): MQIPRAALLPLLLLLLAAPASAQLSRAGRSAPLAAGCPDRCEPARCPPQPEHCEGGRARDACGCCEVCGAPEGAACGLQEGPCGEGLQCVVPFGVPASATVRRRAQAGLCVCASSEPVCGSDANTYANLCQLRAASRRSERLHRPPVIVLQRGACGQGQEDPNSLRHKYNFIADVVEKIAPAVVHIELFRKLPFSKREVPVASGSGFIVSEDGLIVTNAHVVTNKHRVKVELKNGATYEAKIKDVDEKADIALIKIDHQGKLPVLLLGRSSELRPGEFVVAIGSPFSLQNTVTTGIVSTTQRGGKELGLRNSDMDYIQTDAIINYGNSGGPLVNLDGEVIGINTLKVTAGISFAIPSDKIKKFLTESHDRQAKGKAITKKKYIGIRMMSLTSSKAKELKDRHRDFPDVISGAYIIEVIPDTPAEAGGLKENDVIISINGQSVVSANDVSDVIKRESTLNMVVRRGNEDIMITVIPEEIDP
rCAG bind conf: small molecules binding CAG repeat RNA – biochemical, fluorescence, confirmation; inhibition, % at 3 µM; shares compounds with rCAG RNA binder; r(CAG) RNA repeat, TO-PRO-1 dye displacement fluorescence; 70% of 4,300 active;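 active means inhibition above a per-plate cutoff, the mean inhibition of sample wells plus 3 SD, cut at about 35% in these data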;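 further: loss of TO-PRO-1 fluorescence as compound displaces dye from 1x1 AA loop RNA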
dCAG dye counter: displacement of TO-PRO-1 from CAG DNA duplex, counter-screen for rCAG RNA repeat binder project, biochemical, fluorescence, TO-PRO-1 dye, d(CAG) DNA oligo; shares compounds with rCAG RNA binder; inhibition, % at 3 µM; d(CAG) DNA oligo TO-PRO-1 dye displacement; AID 652068, 2013; 94% of 4,300 active;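 active means inhibition above its plate's cutoff, the mean test-well inhibition plus 3 SD, cut at about 4.8% in these data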;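 further: hits displace the dye from DNA and so lower well fluorescence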
dCAG dye DR: inhibitors of DNA CAG/GTC TO-PRO-1 complex, dose response, counter-screen for rCAG RNA repeat binder project, biochemical, fluorescence, TO-PRO-1 dye. 20% of 250 active. AID 686960, 2013. shares compounds with rCAG RNA binder. IC50, µM. DNA CAG/GTC duplex TO-PRO-1 dye displacement fluorescence; in the data active means IC50 below about 10 µM
Of the large screens only hits and unclear results are named; the others gave an inactive call (follow-up assays come after a bar, where shown). In the library only some 3.3% were active in any assay of this set; here they are far more common.

CC1=C(C(=O)N(C)C)CC(CC(=O)NC2CCCC2)C(=O)N1Cc1ccc(F)cc1 (stereo unspecified)	none
Fc1ccc(C2CC(c3ccco3)=NN2c2ccccc2)cc1 (stereo unspecified)	none
CCCc1c(OCCCOc2ccc(OCC(=O)O)cc2)ccc(C(C)=O)c1O	rCAG RNA binder 61 | rCAG bind conf 51 | dCAG dye counter 16
Cc1ccc(-c2cc(C(=O)Nc3ccc(S(=O)(=O)Nc4cc(C)on4)cc3)c3ccccc3n2)c(C)c1	rCAG RNA binder 79 | rCAG bind conf 82 | dCAG dye counter 53
Cc1ccc(O)c(-c2cc(C(=O)Nc3ccc(S(=O)(=O)Nc4nc(C)cc(C)n4)cc3)[nH]n2)c1	rCAG RNA binder 55 | rCAG bind conf 40 | dCAG dye counter 12
Cc1ccc(S(=O)(=O)N2[C@@H](c3ccccc3)C(C(=O)O)=CC[C@H]2c2ccc(Cl)cc2)cc1	rCAG RNA binder 58 | rCAG bind conf 72 | dCAG dye counter 34 | dCAG dye DR inactive
COc1cc(/C=C2/C(=O)NN(c3ccc(Cl)cc3)C2=O)cc(OC)c1O	rCAG RNA binder 37 | rCAG bind conf inactive | dCAG dye counter 4.5
Cc1ccc(S(=O)(=O)CCC(=O)c2ccc(F)cc2)cc1	none
O=C(N[C@H](Cc1ccccc1)C(=O)NCc1ccc2c(c1)OCO2)[C@H]1O[C@@H](n2ccc(=O)[nH]c2=O)[C@H](O)[C@@H]1O	none (no result: HTRA1 inh)
CC(C)c1ccc(CC(=O)N2CCC2(C)C(=O)NS(=O)(=O)c2cccc(OC(F)F)c2)cc1 (stereo unspecified)	rCAG RNA binder 35 (no result: HTRA1 inh) | rCAG bind conf inactive | dCAG dye counter inactive
Cc1[nH]c(=O)nc(SCc2ccc(Cl)c(Cl)c2)c1C#N	rCAG RNA binder 38 | rCAG bind conf inactive | dCAG dye counter 7.2
Cc1ccc([C@H]2C(C(=O)O)=CC[C@@H](c3ccc(Cl)c(Cl)c3)N2S(=O)(=O)c2ccc(C)cc2)cc1	rCAG RNA binder 88 | rCAG bind conf 85 | dCAG dye counter 54
CN(C)Cc1c(O)ccc2occ(C(=O)c3ccccc3)c12	none
COc1ccc(NC(=O)CSc2nc(O)cc(=O)n2-c2ccccc2)cc1	rCAG RNA binder 38 | rCAG bind conf inactive | dCAG dye counter 7.5
CC(C)(C)CC(=O)NC(=S)NCc1ccccc1	none
Cc1ccc(S(=O)(=O)N2[C@@H](c3cccc(C)c3)C(C(=O)O)=C[C@H]2CC2CCCC2)cc1	rCAG RNA binder 49 | rCAG bind conf 52 | dCAG dye counter 18
S=C(Nc1cccc(Cl)c1)OC1CCC12CCC(c1ccccc1)CC2 (stereo unspecified)	none (no result: HTRA1 inh)
COC(=O)[C@]12C[C@H](CC(=O)NCCCCc3ccccc3)C(=O)N(CCC3=CCCCC3)C1=C[C@H](C(C)C)O[C@@H]2C1CC1	none (no result: HTRA1 inh)
COc1cc(/C=N/NC(=O)c2ccncc2)ccc1OC(=O)c1cccc(F)c1	none
S=c1[nH]nc(-c2cc(-c3ccccc3)n[nH]2)n1N=Cc1cccc(OCc2ccccc2)c1	rCAG RNA binder 77 (no result: HTRA1 inh) | rCAG bind conf 63 | dCAG dye counter 32
Cc1ccc(S(=O)(=O)N2[C@@H](c3ccc(F)cc3)C(C(=O)O)=CC[C@H]2c2ccc(Cl)cc2)cc1	rCAG RNA binder 78 | rCAG bind conf 69 | dCAG dye counter 31
CC1CCN(S(=O)(=O)c2nnc(NC(=O)c3ccccc3Br)s2)CC1	rCAG RNA binder 37 | rCAG bind conf inactive | dCAG dye counter 6.5
COc1ccc(C(=O)N/N=C/c2ccc(OC)c(COc3ccccc3)c2)cc1	none
Cc1[nH]nc2c1C(c1ccc(F)cc1)N(c1ccccc1)C2=O (stereo unspecified)	none (no result: HTRA1 inh)
O=S(=O)(Nc1cccc(-n2cnnn2)c1)c1ccccc1	none
O=C(O)/C=C/c1ccc(S(=O)(=O)Nc2ccc(OCc3ccccc3)cc2)cc1	rCAG RNA binder 51.6 | rCAG bind conf inactive | dCAG dye counter 6.8
Cc1[nH]n(-c2ccccc2)c(=O)c1C=Nc1ccc(S(=O)(=O)N=C(N)N)cc1	none
O=C(Cc1nnc(NC(=O)Nc2ccccc2)s1)NCc1ccccc1	none
Cc1ccccc1-n1nc(C(=O)O)c(C)c(C#N)c1=O	none
CCCCc1ccc(S(=O)(=O)NC(=O)C2(C)CCN2C(=O)c2cccc(F)c2)cc1 (stereo unspecified)	rCAG RNA binder 37 (no result: HTRA1 inh) | rCAG bind conf inactive | dCAG dye counter 6.5
C=CCN=C1NC(c2cccc(F)c2)C(C(=O)OC)=C(C)N1Cc1ccccc1C(F)(F)F (stereo unspecified)	none (no result: HTRA1 inh)
CCCn1c(SCC(=O)Nc2ccc(F)c(Cl)c2)nc(O)cc1=O	none
COc1cc2ccccc2cc1C(=O)N1CCCCC1	none
Cc1ccc(-c2[nH]c(-c3ccc(C(=O)O)cc3)nc2-c2ccccc2)cc1	rCAG RNA binder 70.0 | rCAG bind conf 58.3 | dCAG dye counter 18.4
O=C(O)C1=C(C2CCCCC2)C(=O)c2ccccc21	none
Cc1cc(C)nc(NS(=O)(=O)c2ccc(NC(=O)c3cc(-c4ccccc4)nc4ccccc34)cc2)n1	rCAG RNA binder 49 | rCAG bind conf 62 | dCAG dye counter 25
O=C(/C=C/c1ccccc1)NC(NC(=S)Nc1ccc(C(=O)O)cc1)C(Cl)(Cl)Cl (stereo unspecified)	rCAG RNA binder 65 | rCAG bind conf 56 | dCAG dye counter 14
